This note sets out measurements from PMC11003489 (Journal of Enzyme Inhibition and Medicinal Chemistry, 2023).

The test system of assay [1] is human lung cancer A549 cells. Kind of assay: MTT cytotoxicity screening on human lung cancer cells. The assay is classed as cell-based. The note with it: for IC50: Homo sapiens, A549, 72 h, read-out: A549 IC50; for SI (selectivity index): ratio of IC50 values against Wi-38 and A549 cells. A digest of the protocol:
(§1)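 A549 and Wi-38 cells, sourced from the National Cancer Institute (Cairo), grown in RPMI-1640 with L-glutamine, 10% FBS and 1% penicillin-streptomycin at 37 °C, 5% CO2. Seeded in triplicate at 5 × 10^4 cells, then exposed next day to test compound at 0.01, 0.1, 1, 10 and 100 µM. Viability measured by MTT relative to untreated control, and IC50 computed.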

The test system of assay [2] is normal human lung fibroblasts (Wi-38). Put plainly: MTT cytotoxicity screening on normal human lung fibroblasts. The assay is classed as cell-based. The conditions noted are these: WI-38, 72 h, read-out: Wi-38 EC50. A digest of the protocol: as §1
Another assay has as its target CDK2 (Homo sapiens, UniProt P24941). Kind of assay: In vitro CDK2 inhibition, CDK2 luminescence kinase assay kit. The assay is classed as biochemical.

In the case of `O=C(c1nc2ccccc2[nH]1)[C@H]1[C@H](c2ccco2)[C@H]2CCCN2[C@@]12c1ccccc1-c1nc3ccccc3nc12` [Compound 4a, (1H-Benzo[d]imidazol-2-yl)((1'S,2'S,7a’R,11R)-1'-(furan-2-yl)-1',2',5',6',7',7a’-hexahydrospiro[indeno[1,2-b]quinoxaline-11,3'-pyrrolizin]-2'-yl)methanone], in assay [1], the IC50 amounted to 0.082 ± 0.002 µM and the “SI (selectivity index)” value is listed as 7.402. Further, the EC50 in assay [2] is 0.607 ± 0.05 µM.
In the case of `O=C(c1nc2ccccc2[nH]1)[C@H]1[C@H](c2ccc(Cl)cc2Cl)[C@H]2CCCN2[C@@]12c1ccccc1-c1nc3ccccc3nc12` [Compound 4b, (1H-Benzo[d]imidazol-2-yl)((1'R,2'S,7a’R,11R)-1'-(2,4-dichlorophenyl)-1',2',5',6',7',7a’-hexahydrospiro[indeno[1,2-b]quinoxaline-11,3'-pyrrolizin]-2'-yl)methanone], in assay [1], the IC50 came to 0.225 ± 0.005 µM and the “SI (selectivity index)” value came to 3.942. Besides, in assay [2], the EC50 worked out at 0.887 ± 0.011 µM.
Regarding `O=C(c1nc2ccccc2[nH]1)[C@H]1[C@H](c2ccc(F)cc2)[C@H]2CCCN2[C@@]12c1ccccc1-c1nc3ccccc3nc12` [Compound 4c, (1H-Benzo[d]imidazol-2-yl)((1'R,2'S,7a’R,11R)-1'-(4-fluorophenyl)-1',2',5',6',7',7a’-hexahydrospiro[indeno[1,2-b]quinoxaline-11,3'-pyrrolizin]-2'-yl)methanone], in assay [1], the IC50 turned out to be 0.206 ± 0.009 µM and the “SI (selectivity index)” value came out at 1.053. For the same compound, the EC50 in assay [2] is 0.217 ± 0.007 µM.
As for `O=C(c1nc2ccccc2[nH]1)[C@H]1[C@H](c2ccc(Br)cc2)[C@H]2CCCN2[C@@]12c1ccccc1-c1nc3ccccc3nc12` [Compound 4d, (1H-Benzo[d]imidazol-2-yl)((1'R,2'S,7a’R,11R)-1'-(4-bromophenyl)-1',2',5',6',7',7a’-hexahydrospiro[indeno[1,2-b]quinoxaline-11,3'-pyrrolizin]-2'-yl)methanone], in assay [1], the IC50 worked out at 0.135 ± 0.002 µM and the “SI (selectivity index)” value was 1.303. In assay [2], the concentration for a half-maximal effect (EC50) was found to be 0.176 ± 0.002 µM.
Turning to `O=C(c1nc2ccccc2[nH]1)[C@H]1[C@H](c2cccc(F)c2)[C@H]2CCCN2[C@@]12c1ccccc1-c1nc3ccccc3nc12` [Compound 4e, (1H-Benzo[d]imidazol-2-yl)((1'R,2'S,7a’R,11R)-1'-(3-fluorophenyl)-1',2',5',6',7',7a’-hexahydrospiro[indeno[1,2-b]quinoxaline-11,3'-pyrrolizin]-2'-yl)methanone], in assay [1], the concentration for half-maximal inhibition (IC50) came out at 0.321 ± 0.005 µM and the “SI (selectivity index)” value is listed as 3.429. Also, in assay [2], the EC50 was found to be 1.1 ± 0.205 µM.
For the compound `O=C(c1nc2ccccc2[nH]1)[C@H]1[C@H](c2cccs2)[C@H]2CCCN2[C@@]12c1ccccc1-c1nc3ccccc3nc12` [Compound 4g, (1H-Benzo[d]imidazol-2-yl)((1'S,2'S,7a’R,11R)-1'-(thiophen-2-yl)-1',2',5',6',7',7a’-hexahydrospiro[indeno[1,2-b]quinoxaline-11,3'-pyrrolizin]-2'-yl)methanone], in assay [1], the IC50 was 0.182 ± 0.004 µM and the “SI (selectivity index)” value is 1.384. In addition, in assay [2], the EC50 was 0.252 ± 0.001 µM.
As to `O=C(c1nc2ccccc2[nH]1)[C@H]1[C@H](c2ccccc2)[C@H]2CCCN2[C@@]12c1ccccc1-c1nc3ccccc3nc12` [Compound 4h, (1H-Benzo[d]imidazol-2-yl)((1'R,2'S,7a’R,11R)-1'-phenyl-1',2',5',6',7',7a’-hexahydrospiro[indeno[1,2-b]quinoxaline-11,3'-pyrrolizin]-2'-yl)methanone], in assay [1], the IC50 turned out to be 0.177 ± 0.003 µM and the “SI (selectivity index)” value was 1.090. Besides, the EC50 in assay [2] was found to be 0.193 ± 0.01 µM.
On the same counts, the results for `O=c1[nH]cc(F)c(=O)[nH]1` [Compound 5-Fu, 5-fluorouracil, reference compound] are 3.78 ± 0.52 µM, 1.107 and 4.19 ± 0.168 µM.
Turning to `O=C(c1nc2ccccc2[nH]1)[C@H]1[C@H](c2ccco2)C2CC3CCCCC3N2[C@@]12c1ccccc1-c1nc3ccccc3nc12` (stereo partly drawn) [Compound 6a, (1H-Benzo[d]imidazol-2-yl)((1'S,2'S,11R)-1'-(furan-2-yl)-1',2',4a’,5',6',7',8',8a’,9',9a’-decahydrospiro[indeno[1,2-b]quinoxaline-11,3'-pyrrolo[1,2-a]indol]-2'-yl)methanone], in assay [1], the concentration for half-maximal inhibition (IC50) was 0.098 ± 0.006 µM and the “SI (selectivity index)” value is listed as 1.142. In addition, the half-maximal effective concentration (EC50) in assay [2] amounted to 0.112 ± 0.001 µM.
With `O=C(c1nc2ccccc2[nH]1)[C@H]1[C@H](c2ccc(Cl)cc2Cl)C2CC3CCCCC3N2[C@@]12c1ccccc1-c1nc3ccccc3nc12` (stereo partly drawn) [Compound 6b, (1H-Benzo[d]imidazol-2-yl)((1'R,2'S,11R)-1'-(2,4-dichlorophenyl)-1',2',4a’,5',6',7',8',8a’,9',9a’-decahydrospiro[indeno[1,2-b]quinoxaline-11,3'-pyrrolo[1,2-a]indol]-2'-yl)methanone], in assay [1], the IC50 turned out to be 0.054 ± 0.008 µM and the “SI (selectivity index)” value came out at 6.648. Besides, the EC50 in assay [2] came to 0.359 ± 0.008 µM. In addition, the “% inhibition ± SD at [10 μM] of CDK2” value at CDK2 (10 μM) stood at 70.72 ± 2.8%. This compound displayed an IC50 against CDK2 (CDK2 IC50, serial dilutions 0.01–10 μM, mean ± SD of three replicates) of 0.177 µM. For the same compound, the inhibition at 10 µM on CDK2 (read-out: % inhibition ± SD at [10 μM] of CDK2, 10 μM) was 70.7%.
Turning to `O=C(c1nc2ccccc2[nH]1)[C@H]1[C@H](c2ccc(F)cc2)C2CC3CCCCC3N2[C@@]12c1ccccc1-c1nc3ccccc3nc12` (stereo partly drawn) [Compound 6c, (1H-Benzo[d]imidazol-2-yl)((1'R,2'S,11R)-1'-(4-fluorophenyl)-1',2',4a’,5',6',7',8',8a’,9',9a’-decahydrospiro[indeno[1,2-b]quinoxaline-11,3'-pyrrolo[1,2-a]indol]-2'-yl)methanone], in assay [1], the IC50 was determined as 0.139 ± 0.003 µM and the “SI (selectivity index)” value amounted to 1.208. Further, in assay [2], the EC50 was determined as 0.168 ± 0.019 µM.
As to `O=C(c1nc2ccccc2[nH]1)[C@H]1[C@H](c2ccc(Br)cc2)C2CC3CCCCC3N2[C@@]12c1ccccc1-c1nc3ccccc3nc12` (stereo partly drawn) [Compound 6d, (1H-Benzo[d]imidazol-2-yl)((1'R,2'S,11R)-1'-(4-bromophenyl)-1',2',4a’,5',6',7',8',8a’,9',9a’-decahydrospiro[indeno[1,2-b]quinoxaline-11,3'-pyrrolo[1,2-a]indol]-2'-yl)methanone], in assay [1], the IC50 turned out to be 0.087 ± 0.003 µM and the “SI (selectivity index)” value came out at 0.885. In addition, the EC50 in assay [2] was 0.077 ± 0.001 µM.
In the case of `O=C(c1nc2ccccc2[nH]1)[C@H]1[C@H](c2cccc(F)c2)C2CC3CCCCC3N2[C@@]12c1ccccc1-c1nc3ccccc3nc12` (stereo partly drawn) [Compound 6e, (1H-Benzo[d]imidazol-2-yl)((1'R,2'S,11R)-1'-(3-fluorophenyl)-1',2',4a’,5',6',7',8',8a’,9',9a’-decahydrospiro[indeno[1,2-b]quinoxaline-11,3'-pyrrolo[1,2-a]indol]-2'-yl)methanone], in assay [1], the IC50 was 0.137 ± 0.016 µM and the “SI (selectivity index)” value was found to be 0.832. Moreover, the EC50 in assay [2] is 0.114 ± 0.003 µM.
For `COc1ccc([C@@H]2C3CC4CCCCC4N3[C@@]3(c4ccccc4-c4nc5ccccc5nc43)[C@H]2C(=O)c2nc3ccccc3[nH]2)cc1` (stereo partly drawn) [Compound 6f, (1H-Benzo[d]imidazol-2-yl)((1'R,2'S,11R)-1'-(4-methoxyphenyl)-1',2',4a’,5',6',7',8',8a’,9',9a’-decahydrospiro[indeno[1,2-b]quinoxaline-11,3'-pyrrolo[1,2-a]indol]-2'-yl)methanone], in that order: 0.107 ± 0.002 µM, 5.130 and 0.549 ± 0.01 µM.
On the same counts, the results for `O=C(c1nc2ccccc2[nH]1)[C@H]1[C@H](c2cccs2)C2CC3CCCCC3N2[C@@]12c1ccccc1-c1nc3ccccc3nc12` (stereo partly drawn) [Compound 6g, (1H-Benzo[d]imidazol-2-yl)((1'S,2'S,11R)-1'-(thiophen-2-yl)-1',2',4a’,5',6',7',8',8a’,9',9a’-decahydrospiro[indeno[1,2-b]quinoxaline-11,3'-pyrrolo[1,2-a]indol]-2'-yl)methanone] are 0.084 ± 0.004 µM, 1.952 and 0.164 ± 0.06 µM.
For the compound `O=C(c1nc2ccccc2[nH]1)[C@H]1[C@H](c2ccccc2)C2CC3CCCCC3N2[C@@]12c1ccccc1-c1nc3ccccc3nc12` (stereo partly drawn) [Compound 6h, (1H-Benzo[d]imidazol-2-yl)((1'R,2'S,11R)-1'-phenyl-1',2',4a’,5',6',7',8',8a’,9',9a’-decahydrospiro[indeno[1,2-b]quinoxaline-11,3'-pyrrolo[1,2-a]indol]-2'-yl)methanone], in assay [1], the IC50 was 0.202 ± 0.006 µM and the “SI (selectivity index)” value amounted to 0.856. Also, the EC50 in assay [2] is 0.173 ± 0.001 µM.

In general, IC50 refers to the concentration that gives 50% inhibition. For orientation: EC50 means the concentration at which the effect is half-maximal. What is called inhibition is the share of the control response that was lost under treatment.
